Data set [1] is described as follows: Growth inhibition of human Molt4/C8 cells after 3 days. The format is functional, cell-based. The settings on record: MOLT-4, 72 h. Summed up:
(§1)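 Human CEM and Molt 4/C8 T-lymphocytes were grown for three days with or without serial dilutions of the compound. IC50 is the concentration that inhibits cell growth by 50%.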

In data set [2] the test system is CCRF-CEM. As to the kind of experiment: Growth inhibition of human CEM cells after 3 days. Format: functional, cell-based. The conditions noted are these: 72 h. Summed up: as §1
The target of data set [3] is T1, ATP-dependent translocase ABCB1 (Homo sapiens, UniProt P08183). The data set is described as follows: Reversal of P-glycoprotein-mediated multidrug resistance in human MDR1 gene transfected mouse L5178Y cells assessed as fluorescence activity ratio at 20 uM by rhodamine 123 accumulation assay. Format: cell-based. The method in brief: (§2)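 Murine L-5178Y lymphoma cells transfected with human MDR1 gene (P-gp-overexpressing), alongside parental cells, treated or untreated with compound; rhodamine 123 accumulation measured by fluorescence; FAR = ratio of fluorescence intensity in treated versus untreated cells, values above 1 taken as MDR reversal.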
T1 sequence (P08183 whole entry): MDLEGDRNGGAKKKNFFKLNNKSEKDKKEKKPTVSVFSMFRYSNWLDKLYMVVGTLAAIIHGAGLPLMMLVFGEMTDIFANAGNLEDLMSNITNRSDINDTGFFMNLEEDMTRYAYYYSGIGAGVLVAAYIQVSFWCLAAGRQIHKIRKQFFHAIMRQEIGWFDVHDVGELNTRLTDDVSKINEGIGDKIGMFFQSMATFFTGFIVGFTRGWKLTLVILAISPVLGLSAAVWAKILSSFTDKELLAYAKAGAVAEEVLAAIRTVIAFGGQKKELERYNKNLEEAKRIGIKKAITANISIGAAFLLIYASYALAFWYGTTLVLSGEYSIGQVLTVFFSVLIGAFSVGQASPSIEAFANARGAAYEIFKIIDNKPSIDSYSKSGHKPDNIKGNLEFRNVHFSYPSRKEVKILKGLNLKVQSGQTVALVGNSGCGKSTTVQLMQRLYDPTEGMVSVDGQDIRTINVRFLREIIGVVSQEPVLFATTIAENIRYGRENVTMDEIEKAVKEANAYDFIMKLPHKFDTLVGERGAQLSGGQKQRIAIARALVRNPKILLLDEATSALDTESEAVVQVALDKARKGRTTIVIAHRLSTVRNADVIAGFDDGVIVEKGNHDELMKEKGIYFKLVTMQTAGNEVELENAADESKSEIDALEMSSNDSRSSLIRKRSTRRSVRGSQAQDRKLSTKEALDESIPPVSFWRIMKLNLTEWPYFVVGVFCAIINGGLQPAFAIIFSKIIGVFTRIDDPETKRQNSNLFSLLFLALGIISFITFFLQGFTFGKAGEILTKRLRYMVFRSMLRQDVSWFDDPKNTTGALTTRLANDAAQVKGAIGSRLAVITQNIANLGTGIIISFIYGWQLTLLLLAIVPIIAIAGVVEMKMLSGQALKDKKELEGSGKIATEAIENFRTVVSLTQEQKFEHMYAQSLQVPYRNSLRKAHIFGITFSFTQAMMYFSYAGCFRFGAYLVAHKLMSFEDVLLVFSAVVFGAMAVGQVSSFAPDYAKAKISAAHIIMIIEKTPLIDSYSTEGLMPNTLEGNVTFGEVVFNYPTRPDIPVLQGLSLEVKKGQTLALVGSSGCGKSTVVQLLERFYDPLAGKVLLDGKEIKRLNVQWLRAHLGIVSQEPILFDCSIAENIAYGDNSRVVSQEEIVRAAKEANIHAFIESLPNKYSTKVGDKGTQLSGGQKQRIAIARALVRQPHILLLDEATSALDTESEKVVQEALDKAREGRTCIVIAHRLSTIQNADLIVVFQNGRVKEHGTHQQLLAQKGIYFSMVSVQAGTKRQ

Data set [4] addresses T1, ATP-dependent translocase ABCB1. The data set is described as follows: Reversal of P-glycoprotein-mediated multidrug resistance in human MDR1 gene transfected mouse L5178Y cells assessed as fluorescence activity ratio at 200 uM by rhodamine 123 accumulation assay. Format: cell-based. The method in brief: as §2
A short description of data set [5]: Cytotoxicity against human HGF cells after 48 hrs. Format: cell-based.
Data set [6] can be described thus: Cytotoxicity against human HPC cells after 48 hrs. The format is cell-based.
Data set [7] in a line: Cytotoxicity against human HPLF cells after 48 hrs. Format: cell-based.
Data set [8] deals with HL-60. As to the kind of experiment: Cytotoxicity against human HL60 cells after 48 hrs. The format is functional. The conditions noted are these: HL-60, 48 h.
In data set [9] the test system is HSC-2. As to the kind of experiment: Cytotoxicity against human HSC2 cells after 48 hrs. Format: functional. The conditions noted are these: HSC-2, 48 h.
Data set [10] deals with HSC-3. The data set is described as follows: Cytotoxicity against human HSC3 cells after 48 hrs. The format is functional. The settings on record: HSC-3, 48 h.
The test system of data set [11] is HSC-4. The data set is described as follows: Cytotoxicity against human HSC4 cells after 48 hrs. Format: functional. The settings on record: HSC-4, 48 h.

With `Cc1c(C(=O)/C=C/c2cccc([N+](=O)[O-])c2)[n+]([O-])c2ccccc2[n+]1[O-]`, the IC50 in data set [1] is 16.3 µM; in data set [2], 15.8 µM. The Ratio in [3] came to 1.89; in data set [4], 3.75. For the same molecule, the values for the half-maximal cytotoxic concentration (CC50) at 48 h in data set [5], in data set [6] and in [7] were 47 µM, 46 µM and 18 µM, respectively. The CC50 in data set [8] worked out at 62 µM; in data set [9], 34 µM; in data set [10], 122 µM; in [11], 54 µM.

Regarding `CC(=O)c1c(C)[n+]([O-])c2ccccc2[n+]1[O-]` [MEQUINDOX], the IC50 is 44.6 µM in data set [1] and 87.4 µM in data set [2]. In addition, the values for the Ratio in data set [3] and in data set [4] were 1.06 and 1.04, respectively. The CC50 at 48 h in data set [5] is greater than 400 µM; in data set [6], 352 µM; in data set [7], greater than 400 µM. In addition, the CC50 in data set [8] was determined as 26 µM; in [9], 196 µM; in [10] it was 146 µM; in data set [11], 134 µM.

`Cc1c(C(=O)/C=C/c2ccc([N+](=O)[O-])cc2)[n+]([O-])c2ccccc2[n+]1[O-]`: the figures for the concentration for half-maximal inhibition (IC50) in data set [1] and in [2] were 261 µM and 164 µM, respectively. In addition, the Ratio is 1.28 in data set [3] and 2.25 in [4]. Also, the CC50 at 48 h in data set [5] was 57 µM; in [6], greater than 400 µM; in data set [7], 91 µM. For the same molecule, the CC50 in data set [8] was 262 µM; in data set [9], 55 µM; in [10], greater than 400 µM; in [11], 73 µM.

`Cc1c(C(=O)/C=C/c2ccc3c(c2)OCO3)[n+]([O-])c2ccccc2[n+]1[O-]`: the IC50 stood at 24.2 µM in data set [1] and 28.1 µM in data set [2]. The figures for the Ratio in data set [3] and in data set [4] were 1.58 and 3.67, respectively. Besides, the CC50 at 48 h in data set [5] was determined as 75 µM; in data set [6], 79 µM; in [7], 72 µM. The CC50 in data set [8] was 13 µM; in [9] it was 23 µM; in data set [10], 25 µM; in data set [11] it was 28 µM.

Turning to `Cc1c(C(=O)/C=C/c2ccc(Cl)c(Cl)c2)[n+]([O-])c2ccccc2[n+]1[O-]`, the values for the IC50 in data set [1] and in data set [2] were 10.1 µM and 15.4 µM, respectively. For the same molecule, the values for the Ratio in [3] and in [4] were 4.42 and 11.9, respectively. In addition, the values for the CC50 at 48 h in [5], in data set [6] and in data set [7] were 29 µM, 13 µM and 5.7 µM, respectively. The CC50 was determined as 27 µM in data set [8], 17 µM in data set [9], 84 µM in data set [10] and 15 µM in data set [11].

Turning to `Cc1c(C(=O)/C=C/c2ccc(Br)cc2)[n+]([O-])c2ccccc2[n+]1[O-]`, the IC50 in [1] was determined as 17.1 µM; in data set [2] it was 11.6 µM. Further, the Ratio in data set [3] was 2.03; in data set [4] it was 2.81. Also, the 50% cytotoxic concentration (CC50) at 48 h amounted to 53 µM in [5], 43 µM in data set [6] and 26 µM in data set [7]. Also, the cytotoxic concentration (CC50) in [8] worked out at 23 µM; in data set [9] it was 19 µM; in [10] it was 56 µM; in [11], 36 µM.

Source of the values: ChEMBL document CHEMBL1137767, “2-(3-Aryl-2-propenoyl)-3-methylquinoxaline-1,4-dioxides: a novel cluster of tumor-specific cytotoxins which reverse multidrug resistance” (Bioorg Med Chem, 2009).
